# Reference: PMC7195875 (Science signaling, 2018)
# How the values were obtained:
# Dectin-1 [1] = assay: Western blot of signaling after Curdlan; format: cell-based, mouse
# Outline: (§1)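 Bone-marrow macrophages (6 d culture in L-cell-conditioned medium) were stimulated with the respective agonist with or without test compound. Lysates were immunoblotted for the indicated signaling proteins, with total p38 as loading control. Blots are representative of 3 independent experiments.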
# MyD88 homodimerization = MyD88 homodimerization (UniProt P0AES6+Q99836); assay: Co-immunoprecipitation with MyD88-GyrB in RAW264.7 cells; format: cell-based, mouse; details: co-IP
# Dectin-1 [2] = assay: Curdlan-induced TNFα release from primary macrophages; format: cell-based, mouse; details: six hours
# Outline: (§2)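 Macrophages came from bone marrow of female C57BL/6 mice, grown 6 d in DMEM with 10% FCS and 30% L-cell-conditioned medium. Cells were stimulated with the respective agonist for 6 h alongside graded test compound concentrations. TNFα in supernatants was measured by ELISA. Means ± SD of 3 independent experiments.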
# TIRAP-GyrB = TIRAP-GyrB (UniProt P0AES6+Q99JY1); assay: NF-κB luciferase reporter, TIRAP-GyrB HEK293T cells, coumermycin-induced; format: cell-based, human
# Outline: (§3)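 HEK293T NF-κB luciferase reporter clones carried three NF-κB sites and GyrB fusions introduced by viral transduction with antibiotic selection. Cells received 100 nM coumermycin A1 plus test compound at 10 concentrations (56 μM–2.8 nM) in triplicate, 0.24% final DMSO. After 24 h, AlamarBlue (1 h, 37 °C) measured viability, then SteadyLite luminescence. Values were normalised to coumermycin alone (0%) and coumermycin + 30 μM PS-1145 (100%).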
# TLR7 [3] = assay: R848-induced TNFα release from primary macrophages; format: cell-based, mouse; details: six hours
# Outline: as §2
# TLR2 = assay: Pam3Cys-induced TNFα release from primary macrophages; format: cell-based, mouse; details: six hours
# Outline: as §2
# [4] = target: TIR-domain of MyD88 / full length MyD88 (Homo sapiens, UniProt Q99836); assay: Co-IP of MyD88 TIR-domain with full-length MyD88 in HEK293T cells; format: cell-based
# Outline: (§4)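 HEK293T cells were transfected by Lipofectamine with epitope-tagged MyD88: FLAG full-length plus HA-TIR domain or DD domain. Test compound or DMSO was added 7 h post-transfection, and cells were lysed at 20 h for 20 min at 4 °C in HEPES pH 7.5 buffer with 0.5% NP-40. Cleared lysates underwent FLAG M2 resin IP for 1 h at 4 °C, then immunoblotting with densitometry. Blots represent 4 independent experiments.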
# RAW264.7 cells = assay: Toxicity; format: cell-based, mouse; details: read-out: TLR9 Toxicity EC50, Table 1
# MyD88 signaling complex = MyD88 signaling complex (UniProt P0AES6+Q99836); format: cell-based, mouse; details: 10 μM MPP, 1 μM CpG-DNA, RAW264.7
# Outline: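 RAW264.7 cells stably expressing FLAG-MyD88-GyrB were SILAC-labelled (light/medium/heavy) in Arg/Lys-free RPMI with 10% dialysed FBS. Heavy cells got 10 μM test compound for 20 min; medium and heavy were then stimulated with 1 μM CpG-DNA for 60 min. […] Quantitative MS gave fold-change versus unstimulated cells, with unique peptides counted.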
# TLR9 [5] = assay: Western blot of IκBα degradation and MAPK phosphorylation after CpG-DNA; format: cell-based, mouse
# Outline: as §1
# [6] = target: DD-domain of MyD88 / full length MyD88 (Homo sapiens, UniProt Q99836); assay: Co-IP of MyD88 DD-domain with full-length MyD88 in HEK293T cells; format: cell-based
# Outline: as §4
# TLR7 [7] = assay: Western blot of NF-κB- and MAPK-pathway activation after R848; format: cell-based, mouse
# Outline: as §1
# TLR9 [8] = assay: CpG-DNA-induced TNFα release from primary macrophages; format: cell-based, mouse; details: six hours
# Outline: as §2
# [9] = target: full length human estrogen receptor β (Homo sapiens, UniProt Q92731); assay: Competitive radiometric estrogen receptor binding assay, ERβ; details: relative binding affinity, estradiol = 100
# [10] = target: T1, full length human estrogen receptor α (Homo sapiens, UniProt P03372); assay: Competitive radiometric estrogen receptor binding assay, ERα; details: relative binding affinity, estradiol = 100
# T1 sequence (P03372 1-595): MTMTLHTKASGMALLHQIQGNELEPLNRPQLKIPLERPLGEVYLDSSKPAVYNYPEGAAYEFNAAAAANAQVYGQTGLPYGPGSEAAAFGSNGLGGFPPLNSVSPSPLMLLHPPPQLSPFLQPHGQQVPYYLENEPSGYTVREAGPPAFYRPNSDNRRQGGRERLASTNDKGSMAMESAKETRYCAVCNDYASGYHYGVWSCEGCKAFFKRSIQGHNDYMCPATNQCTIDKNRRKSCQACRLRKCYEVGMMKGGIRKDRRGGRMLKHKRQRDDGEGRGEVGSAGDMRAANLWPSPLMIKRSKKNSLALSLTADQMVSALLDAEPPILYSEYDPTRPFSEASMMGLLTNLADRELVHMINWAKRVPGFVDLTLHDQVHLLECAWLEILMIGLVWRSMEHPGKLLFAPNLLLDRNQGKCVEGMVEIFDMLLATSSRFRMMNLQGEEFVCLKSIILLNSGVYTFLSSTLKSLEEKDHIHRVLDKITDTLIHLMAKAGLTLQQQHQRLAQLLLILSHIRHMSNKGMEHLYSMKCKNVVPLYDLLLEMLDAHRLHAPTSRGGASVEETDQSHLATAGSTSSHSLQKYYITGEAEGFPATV
# MyD88-GyrB = MyD88-GyrB (UniProt P0AES6+Q99836); assay: NF-κB luciferase reporter, MyD88-GyrB HEK293T cells, coumermycin-induced; format: cell-based, human
# Outline: as §3
# TLR4 = assay: LPS-induced TNFα release from primary macrophages; format: cell-based, mouse; details: six hours
# Outline: as §2
# R848-induced PBMC = details: read-out: IC50 on R848-induced PBMC; cited from earlier work
# [11] = test system: IL-1β-induced NF-κB activity; details: read-out: IC50 for IL-1β-induced NF-κB activity; cited from earlier work
# Chain of full length human estrogen receptor β (Q92731 whole entry): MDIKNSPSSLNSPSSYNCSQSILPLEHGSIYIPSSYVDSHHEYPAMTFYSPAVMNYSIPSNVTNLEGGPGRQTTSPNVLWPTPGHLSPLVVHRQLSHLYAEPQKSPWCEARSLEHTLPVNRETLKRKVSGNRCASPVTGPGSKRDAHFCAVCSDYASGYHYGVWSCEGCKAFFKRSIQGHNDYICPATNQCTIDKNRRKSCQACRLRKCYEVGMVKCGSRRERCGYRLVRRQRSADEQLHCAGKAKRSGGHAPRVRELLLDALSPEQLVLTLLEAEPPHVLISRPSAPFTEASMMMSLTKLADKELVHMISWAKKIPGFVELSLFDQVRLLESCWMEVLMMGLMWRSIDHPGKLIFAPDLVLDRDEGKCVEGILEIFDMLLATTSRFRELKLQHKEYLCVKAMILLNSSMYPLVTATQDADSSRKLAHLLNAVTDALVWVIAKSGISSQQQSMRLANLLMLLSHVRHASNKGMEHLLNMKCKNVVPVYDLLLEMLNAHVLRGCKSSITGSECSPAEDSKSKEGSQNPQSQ
compound,measurement,setting,value
"Cc1c(-c2ccc(O)cc2)nn(-c2ccc(O)cc2)c1-c1ccc(OCCN2CCCCC2)cc1 [MPP, methyl-piperidino-pyrazole]",Curdlan-induced cell activation,Dectin-1 [1],remained largely unaffected
same,recruitment of endogenous MyD88 and IRAK4 to GyrB-MyD88,MyD88 homodimerization,inhibited recruitment of endogenous MyD88 and IRAK4
same,TNFα release induced by Curdlan,Dectin-1 [2],did not reduce TNFα release
same,inhibition of TIRAP-mediated NF-κB activity,TIRAP-GyrB,low μM concentrations
same,"TNFα release, Resiquimod (R848; TLR7)",TLR7 [3],interfered with TNFα release
same,"TNFα release, Pam3Cys (TLR2)",TLR2,interfered with TNFα release
same,interaction of the TIR-domain with full length MyD88,[4],strongly reduced
same,EC50,RAW264.7 cells,13.2 ± 2.4 µM
same,"recruitment of activation-dependent MyD88-interacting proteins, including IRAK4",MyD88 signaling complex,almost completely blocked recruitment
same,block of IκBα degradation and MAPK phosphorylation after CpG-DNA,TLR9 [5],almost completely
same,interaction of the DD-domain with full length MyD88,[6],but not the DD-domain
same,block of NF-κB- and MAPK-pathway activation downstream of R848,TLR7 [7],not completely
same,"TNFα release, CpG-DNA (TLR9)",TLR9 [8],interfered with TNFα release
same,RBA ERβ,[9],0.05 ± 0.01
same,RBA ERα,[10],12 ± 2
same,inhibition of MyD88-mediated NF-κB activity,MyD88-GyrB,low μM concentrations
same,"TNFα release, LPS (TLR4)",TLR4,interfered with TNFα release
"CC[C@@H]1[C@H](F)C(=O)N[C@@H]1COc1nccc2cc(C(N)=O)c(OC)cc12 [Pf-06650833, 1-{[(2S,3S,4S)-3-Ethyl-4-fluoro-5-oxopyrrolidin-2-yl]methoxy}−7-methoxyisoquinoline-6-carboxamide]",IC50,R848-induced PBMC,0.0024 µM
NC(=O)[C@H]1CCS[C@@H]2C[C@]3(CCCN3C(=O)Cc3ccc(NC(=O)COc4ccc(Cl)cc4Cl)cc3)C(=O)N12 [ST2825],IC50,[11],> 10 µM
